In ChEMBL document CHEMBL1140587, “Investigation of the terminal P4 domain in a series of D-phenylglycinamide-based factor Xa inhibitors” (Bioorg Med Chem Lett, 2007):

How the values were obtained:
[1] = AUC(0 to 7 hrs) in rat plasma at 20 mg/kg, po; type: ADME, organism-based; parameters: time < 7 hr, dose 20 mg/kg, route oral
Outline: (§1)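 Fasted Fisher rats (n = 3) got one 20 mpk oral gavage, suspended in acacia or CMC/Tween 80. Citrated blood was taken at set times and spun to plasma. Drug level was read as anti-Xa equivalents: plasma at 37 °C for 15 min, S-2222 substrate, human fXa 0.4 U/ml, 405 nm kinetic over 10 min. Values came from triplicate spiked-plasma standards by four-parameter logistic fit; AUC by area algorithm.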

[2] = biological target: Coagulation factor X (Homo sapiens) (UniProt P00742); test: Binding affinity to human factor10a
Chain of Coagulation factor X (Homo sapiens) (P00742 41-179 limits assumed): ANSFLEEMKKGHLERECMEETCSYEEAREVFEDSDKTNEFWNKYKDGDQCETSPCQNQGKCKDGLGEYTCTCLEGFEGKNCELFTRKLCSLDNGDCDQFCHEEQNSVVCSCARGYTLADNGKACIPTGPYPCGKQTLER
Chain of Coagulation factor X (Homo sapiens) (P00742 235-488 limits assumed): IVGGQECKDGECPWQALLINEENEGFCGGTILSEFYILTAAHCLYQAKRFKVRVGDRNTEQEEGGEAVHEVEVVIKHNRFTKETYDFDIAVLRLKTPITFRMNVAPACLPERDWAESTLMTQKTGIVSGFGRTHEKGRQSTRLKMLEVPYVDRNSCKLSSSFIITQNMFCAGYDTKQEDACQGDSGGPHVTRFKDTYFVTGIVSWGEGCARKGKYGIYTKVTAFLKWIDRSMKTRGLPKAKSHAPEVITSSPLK

[3] = Cmax in rat plasma at 20 mg/kg, po; type: ADME, organism-based; parameters: dose 20 mg/kg, route oral; outline: as §1
Plasma = test: Anticoagulant activity in human plasma assessed as concentration required to double prothrombin time; type: functional

Structure (SMILES) | AUC(0-t) at 7 h [1] [ng·h/mL] | Kapp [2] | Cmax [3] [µM] | Activity (Plasma) [µM]
O=C(N[C@@H](C(=O)N1CCC(CN2CCCCC2)CC1)c1ccccc1)c1ccc2c(Cl)c[nH]c2c1 | 10000 | 710 10^6L/mol | 1.7 | 1.1
CC(C)NCC1CCN(C(=O)[C@H](NC(=O)c2ccc3cc[nH]c3c2)c2ccccc2)CC1 | – | 7.8 10^6L/mol | – | –
O=C(N[C@@H](C(=O)N1CCC(CN2CC[C@@H](O)C2)CC1)c1ccccc1)c1ccc2cc[nH]c2c1 | – | 4 10^6L/mol | – | –
O=C(N[C@@H](C(=O)N1CCC(CN2CCC[C@H]2CO)CC1)c1ccccc1)c1ccc2cc[nH]c2c1 | – | 9.7 10^6L/mol | – | –
O=C(N[C@@H](C(=O)N1CCC(CN2CCC[C@@H]2CO)CC1)c1ccccc1)c1ccc2cc[nH]c2c1 | – | 18 10^6L/mol | – | 2.2
Cc1c[nH]c2cc(C(=O)N[C@@H](C(=O)N3CCC(CN4CCCCC4)CC3)c3ccccc3)ccc12 | 14000 | 110 10^6L/mol | 2.4 | 1.5
O=C(N[C@@H](C(=O)N1CCC(CN2CCC(O)C2)CC1)c1ccccc1)c1ccc2cc[nH]c2c1 (stereo not given in full) | – | 5 10^6L/mol | – | –
CN1CCC(C2CCN(C(=O)[C@H](NC(=O)c3ccc4cc[nH]c4c3)c3ccccc3)CC2)CC1 | 19000 | 450 10^6L/mol | 4 | 1.5
CCN(CC)CC1CCN(C(=O)[C@H](NC(=O)c2ccc3cc[nH]c3c2)c2ccccc2)CC1 | – | 28 10^6L/mol | – | 2.3

Further lines, with some results ahead:

AUC(0-t) at 7 h [1] [ng·h/mL] | Kapp [2] | Cmax [3] [µM] | Structure (SMILES) | Activity (Plasma) [µM]
– | 0.7 10^6L/mol | – | O=C(N[C@@H](C(=O)N1CCC(CN2CCC(CO)CC2)CC1)c1ccccc1)c1ccc2cc[nH]c2c1 | –
– | 24 10^6L/mol | – | O=C(N[C@@H](C(=O)N1CCC(CN2CCCC2)CC1)c1ccccc1)c1ccc2cc[nH]c2c1 | 2.2
23000 | 48 10^6L/mol | 4.7 | O=C(N[C@@H](C(=O)N1CCC(CN2CCCCC2)CC1)c1ccccc1)c1ccc2cc[nH]c2c1 | 1.2
– | 3.9 10^6L/mol | – | O=C(N[C@@H](C(=O)N1CCC(CN2CCNCC2)CC1)c1ccccc1)c1ccc2cc[nH]c2c1 | –
– | 1.5 10^6L/mol | – | CN1CCN(CC2CCN(C(=O)[C@H](NC(=O)c3ccc4cc[nH]c4c3)c3ccccc3)CC2)CC1 | –
– | 10 10^6L/mol | – | O=C(N[C@@H](C(=O)N1CCC(CN2CCC(O)CC2)CC1)c1ccccc1)c1ccc2cc[nH]c2c1 | –
